One series has as its target T1, Interstitial collagenase (Homo sapiens, UniProt P03956).
T1 sequence (P03956 whole entry): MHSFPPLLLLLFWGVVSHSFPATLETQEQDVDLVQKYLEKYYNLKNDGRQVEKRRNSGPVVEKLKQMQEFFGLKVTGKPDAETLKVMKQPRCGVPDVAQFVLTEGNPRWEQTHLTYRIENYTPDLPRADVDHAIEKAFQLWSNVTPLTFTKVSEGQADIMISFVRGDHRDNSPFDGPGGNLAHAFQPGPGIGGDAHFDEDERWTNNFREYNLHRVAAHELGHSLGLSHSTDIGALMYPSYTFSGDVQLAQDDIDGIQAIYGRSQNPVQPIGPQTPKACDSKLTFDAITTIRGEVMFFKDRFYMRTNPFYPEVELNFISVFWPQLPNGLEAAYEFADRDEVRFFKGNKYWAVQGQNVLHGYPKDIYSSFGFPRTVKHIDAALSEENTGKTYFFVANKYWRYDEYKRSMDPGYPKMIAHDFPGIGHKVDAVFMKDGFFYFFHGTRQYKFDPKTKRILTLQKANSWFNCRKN
The experiment in a line: Inhibition of MMP1 (unknown origin).

The target in series [1] is 72 kDa type IV collagenase (Homo sapiens, UniProt P08253). The experiment in a line: Inhibition of MMP2 (unknown origin).
Chain of 72 kDa type IV collagenase (P08253 whole entry): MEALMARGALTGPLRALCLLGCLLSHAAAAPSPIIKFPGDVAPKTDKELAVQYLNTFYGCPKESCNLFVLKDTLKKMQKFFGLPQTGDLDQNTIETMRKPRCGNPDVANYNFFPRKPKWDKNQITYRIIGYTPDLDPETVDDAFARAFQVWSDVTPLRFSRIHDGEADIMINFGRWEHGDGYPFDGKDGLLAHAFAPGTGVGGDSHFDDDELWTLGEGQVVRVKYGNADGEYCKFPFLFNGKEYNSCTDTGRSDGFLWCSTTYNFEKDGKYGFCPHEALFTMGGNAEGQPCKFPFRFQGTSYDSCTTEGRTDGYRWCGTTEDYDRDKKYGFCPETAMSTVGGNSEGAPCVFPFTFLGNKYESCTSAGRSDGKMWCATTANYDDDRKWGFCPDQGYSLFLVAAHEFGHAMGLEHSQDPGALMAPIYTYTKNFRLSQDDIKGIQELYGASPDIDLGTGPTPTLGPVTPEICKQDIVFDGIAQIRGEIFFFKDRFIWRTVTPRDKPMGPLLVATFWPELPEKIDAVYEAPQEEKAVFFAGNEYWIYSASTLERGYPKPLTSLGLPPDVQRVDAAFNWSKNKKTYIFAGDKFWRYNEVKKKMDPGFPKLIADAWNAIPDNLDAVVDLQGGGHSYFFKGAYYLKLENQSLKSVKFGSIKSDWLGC
Another series concerns the target Stromelysin-1 (Homo sapiens, UniProt P08254). The experiment in a line: Inhibition of MMP3 (unknown origin).
The next series has as its target T2, Matrilysin (Homo sapiens, UniProt P09237).
T2 sequence (P09237 whole entry): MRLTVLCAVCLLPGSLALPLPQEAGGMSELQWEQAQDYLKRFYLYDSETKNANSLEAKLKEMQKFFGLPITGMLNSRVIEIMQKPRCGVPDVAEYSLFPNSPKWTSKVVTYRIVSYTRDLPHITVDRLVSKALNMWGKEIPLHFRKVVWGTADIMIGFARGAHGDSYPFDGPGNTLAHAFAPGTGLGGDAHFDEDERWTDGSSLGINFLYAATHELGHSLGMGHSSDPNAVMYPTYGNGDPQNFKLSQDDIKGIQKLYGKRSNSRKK
The experiment in a line: Inhibition of MMP7 (unknown origin).

The target in series [2] is Matrix metalloproteinase-9 (Homo sapiens, UniProt P14780). The experiment in a line: Inhibition of MMP9 (unknown origin).
Chain of Matrix metalloproteinase-9 (P14780 whole entry): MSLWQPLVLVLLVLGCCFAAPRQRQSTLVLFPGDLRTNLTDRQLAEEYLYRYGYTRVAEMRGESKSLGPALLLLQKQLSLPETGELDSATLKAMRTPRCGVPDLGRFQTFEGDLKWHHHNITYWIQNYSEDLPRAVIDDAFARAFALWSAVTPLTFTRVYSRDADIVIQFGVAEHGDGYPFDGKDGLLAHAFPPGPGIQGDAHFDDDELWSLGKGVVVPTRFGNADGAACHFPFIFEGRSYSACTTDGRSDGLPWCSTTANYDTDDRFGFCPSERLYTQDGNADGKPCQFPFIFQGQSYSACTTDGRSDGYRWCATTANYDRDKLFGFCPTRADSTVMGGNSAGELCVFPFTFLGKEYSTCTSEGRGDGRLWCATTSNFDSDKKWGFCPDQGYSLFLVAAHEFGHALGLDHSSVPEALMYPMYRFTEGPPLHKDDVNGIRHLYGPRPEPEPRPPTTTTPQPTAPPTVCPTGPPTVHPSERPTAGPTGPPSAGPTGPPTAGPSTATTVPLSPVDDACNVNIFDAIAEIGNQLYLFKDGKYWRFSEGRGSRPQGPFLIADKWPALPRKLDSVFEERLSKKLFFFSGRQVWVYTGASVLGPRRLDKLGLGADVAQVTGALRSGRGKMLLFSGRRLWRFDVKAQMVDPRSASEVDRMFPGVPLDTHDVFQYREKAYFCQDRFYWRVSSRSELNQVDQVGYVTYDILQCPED
The target of another series is Collagenase 3 (Homo sapiens, UniProt P45452). The experiment in a line: Inhibition of MMP13 (unknown origin).
Series [3] concerns the target Matrix metalloproteinase-14 (Homo sapiens, UniProt P50281). The experiment in a line: Inhibition of MMP14 (unknown origin).
Series [4] addresses T3, Disintegrin and metalloproteinase domain-containing protein 10 (Homo sapiens, UniProt O14672).
T3 sequence (O14672 whole entry): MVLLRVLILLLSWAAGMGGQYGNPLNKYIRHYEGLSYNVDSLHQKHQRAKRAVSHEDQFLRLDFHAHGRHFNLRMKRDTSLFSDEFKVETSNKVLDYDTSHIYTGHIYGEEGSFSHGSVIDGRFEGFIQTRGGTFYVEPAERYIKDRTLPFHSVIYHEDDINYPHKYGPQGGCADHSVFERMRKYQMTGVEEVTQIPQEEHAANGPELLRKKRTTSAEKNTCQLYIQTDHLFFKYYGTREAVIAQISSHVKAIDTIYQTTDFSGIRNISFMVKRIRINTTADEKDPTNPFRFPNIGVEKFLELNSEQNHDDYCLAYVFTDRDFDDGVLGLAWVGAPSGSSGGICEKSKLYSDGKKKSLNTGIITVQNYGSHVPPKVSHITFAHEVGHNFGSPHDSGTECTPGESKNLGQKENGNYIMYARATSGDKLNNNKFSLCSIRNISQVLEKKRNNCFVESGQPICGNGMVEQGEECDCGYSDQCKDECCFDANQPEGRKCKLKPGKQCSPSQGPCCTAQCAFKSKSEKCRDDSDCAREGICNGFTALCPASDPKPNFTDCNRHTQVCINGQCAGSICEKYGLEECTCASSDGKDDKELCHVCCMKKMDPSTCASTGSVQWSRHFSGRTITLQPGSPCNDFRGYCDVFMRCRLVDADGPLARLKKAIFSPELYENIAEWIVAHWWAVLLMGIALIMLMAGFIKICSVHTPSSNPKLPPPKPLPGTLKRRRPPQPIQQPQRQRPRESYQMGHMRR
The experiment in a line: Inhibition of ADAM10 (unknown origin).

Series [5] addresses Disintegrin and metalloproteinase domain-containing protein 17 (Homo sapiens, UniProt P78536). The experiment in a line: Inhibition of catalytic domain TACE (unknown origin) by FRET assay.
A further series relates to Blood. The experiment in a line: Antiinflammatory activity in human whole blood assessed as inhibition of LPS-induced TNF-alpha release preincubated for 1 hr followed by LPS addition after 3.5 hrs by ELISA method. The series is classed as functional.
A short description of series [6]: AUC in rat. The series is classed as ADME. Also on record: concentration or dose not given beside the values. Conditions: in vivo.
Series [7] is described as follows: Permeability from apical side to basolateral side in human Caco2 cells. The series is classed as ADME, cell-based. Conditions: Caco-2, read-out: permeability. (Caco-2 monolayers are a common model of the intestinal barrier.)
Series [8] in a line: Clearance in dog at 0.5 mg/kg, iv. The series is classed as ADME, organism-based, Canis lupus familiaris. The following applies: in vivo.
Series [9] can be described thus: Clearance in rat at 3 mg/kg, iv. The series is classed as ADME, organism-based. Conditions: in vivo.
A short description of series [10]: Clearance in monkey at 1 mg/kg, iv. The series is classed as ADME, organism-based, Macaca mulatta. Conditions: rhesus monkey, in vivo.
Series [11] in a line: AUC in rat at 10 mg/kg, po. The series is classed as ADME, organism-based. Conditions: in vivo. The method in brief: (§1)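 Oral dosing of rats, dogs and monkeys, with compounds given as Na+ or HCl salts in a 0.4% HPMC formulation. Doses were 10 mg/kg in rat, 2 or 3 mg/kg in dog, and 3 or 10 mg/kg in monkey. Plasma exposure was reported as AUC in µM·h, and oral bioavailability as F%.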

Series [12] can be described thus: Oral bioavailability in rat at 10 mg/kg. The series is classed as ADME, organism-based. The following applies: in vivo. A digest of the protocol:
as §1

Series [13] is described as follows: AUC in dog at 3 mg/kg, po. The following applies: in vivo. The series is classed as ADME, organism-based, Canis lupus familiaris. A digest of the protocol:
as §1

Series [14] is described as follows: Oral bioavailability in dog at 3 mg/kg. The series is classed as ADME, organism-based, Canis lupus familiaris. The following applies: in vivo. A digest of the protocol: as §1
Series [15] in a line: AUC in monkey at 3 mg/kg, po. The series is classed as ADME, organism-based, Macaca mulatta. The following applies: rhesus monkey, in vivo. A digest of the protocol: as §1
Series [16] is described as follows: Oral bioavailability in monkey at 3 mg/kg. The series is classed as ADME, organism-based, Macaca mulatta. Conditions: rhesus monkey, in vivo. The method in brief: as §1
Series [17] is described as follows: AUC in monkey at 10 mg/kg, po. Conditions: rhesus monkey, in vivo. The series is classed as ADME, organism-based, Macaca mulatta. A digest of the protocol: as §1
A short description of series [18]: Oral bioavailability in monkey at 10 mg/kg. The series is classed as ADME, organism-based, Macaca mulatta. The following applies: rhesus monkey, in vivo. A digest of the protocol:
as §1

pIC50, pKi: −log10 of the molar value.

Chain of Disintegrin and metalloproteinase domain-containing protein 17 (P78536 whole entry, the tested form may be a part): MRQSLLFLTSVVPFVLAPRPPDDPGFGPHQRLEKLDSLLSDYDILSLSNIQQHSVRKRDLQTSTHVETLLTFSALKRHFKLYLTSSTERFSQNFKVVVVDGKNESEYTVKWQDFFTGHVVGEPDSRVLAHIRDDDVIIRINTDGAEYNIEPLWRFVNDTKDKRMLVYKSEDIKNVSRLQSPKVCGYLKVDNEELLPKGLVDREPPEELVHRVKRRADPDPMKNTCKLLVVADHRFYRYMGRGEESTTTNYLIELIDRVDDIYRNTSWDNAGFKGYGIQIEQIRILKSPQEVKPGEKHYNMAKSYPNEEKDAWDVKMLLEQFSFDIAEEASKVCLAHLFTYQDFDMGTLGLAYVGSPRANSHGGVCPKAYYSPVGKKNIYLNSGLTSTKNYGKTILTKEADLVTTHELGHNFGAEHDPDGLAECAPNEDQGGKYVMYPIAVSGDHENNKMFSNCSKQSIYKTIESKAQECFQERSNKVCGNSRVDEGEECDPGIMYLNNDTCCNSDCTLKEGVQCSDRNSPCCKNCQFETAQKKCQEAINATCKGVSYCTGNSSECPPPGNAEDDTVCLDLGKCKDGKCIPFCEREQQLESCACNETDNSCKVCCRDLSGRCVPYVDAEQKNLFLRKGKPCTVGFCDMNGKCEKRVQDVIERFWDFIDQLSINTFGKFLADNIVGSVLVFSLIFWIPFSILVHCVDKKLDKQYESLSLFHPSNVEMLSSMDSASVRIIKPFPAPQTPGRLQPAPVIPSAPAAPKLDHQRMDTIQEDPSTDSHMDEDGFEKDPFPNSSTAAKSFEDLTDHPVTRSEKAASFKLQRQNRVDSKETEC
Chain of Stromelysin-1 (P08254 whole entry): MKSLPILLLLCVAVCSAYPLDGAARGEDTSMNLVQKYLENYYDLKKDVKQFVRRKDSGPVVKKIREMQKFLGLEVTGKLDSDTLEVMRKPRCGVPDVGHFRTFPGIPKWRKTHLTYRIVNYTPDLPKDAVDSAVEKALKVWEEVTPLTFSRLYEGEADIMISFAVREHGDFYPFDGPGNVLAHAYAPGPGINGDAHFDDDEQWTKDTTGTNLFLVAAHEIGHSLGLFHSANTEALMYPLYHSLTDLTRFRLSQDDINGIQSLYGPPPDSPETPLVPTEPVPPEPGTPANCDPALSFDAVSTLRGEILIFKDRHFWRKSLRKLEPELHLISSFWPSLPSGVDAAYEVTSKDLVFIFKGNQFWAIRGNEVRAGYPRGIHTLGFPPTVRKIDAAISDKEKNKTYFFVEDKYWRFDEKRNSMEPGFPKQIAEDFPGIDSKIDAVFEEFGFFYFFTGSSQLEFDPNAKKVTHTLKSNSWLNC

In general, pIC50 refers to −log10 of the IC50, conventionally taken in molar units. One may read the pKi as −log10 of the Ki, conventionally taken in molar units. Broadly, the AUC is the area under the concentration-time curve, a measure of exposure. What is called clearance is the rate of elimination divided by the concentration. The term bioavailability denotes the share of a dose that reaches the circulation, judged against a reference dose that is usually intravenous. As for `COc1ccc2c(c1)C(=O)N(C[C@@]1(c3cc4cnccc4o3)NC(=O)NC1=O)C2`, the pIC50 on Interstitial collagenase was 5.33; in [1] it was 6.27; at Stromelysin-1, 5.26; against Matrilysin, less than 4.40; in [2], 5.75; against Collagenase 3 it was 6.16. The figures for the pIC50 (in [3]; in the series on Blood) were 6.62 and 6.57, respectively. Besides, the negative-log Ki (pKi) in series [4] is 6.84; in [5], 9.15. For the same compound, the AUC in [6] worked out at 13 µM·h; in series [11] it was 11 µM·h; in series [13] it was 52 µM·h; in [15], 10 µM·h. Moreover, in series [7], the Papp A→B amounted to 1.5 ×10⁻⁶ cm/s. In addition, the clearance in series [8] turned out to be 3 mL/min/kg; in [9] it was 23 mL/min/kg; in series [10] it was 7 mL/min/kg. Besides, the bioavailability in series [12] came to 58%; in [14], 98%; in series [16], 19%.
In series [5], `COc1ccc2c(c1)C(=O)N(C[C@@]1(c3cc4ncccc4o3)NC(=O)NC1=O)C2` gave a pKi of 9.30. The pIC50 with Blood is 6.54. For the same compound, the AUC in series [6] was 27 µM·h; in series [11], 10 µM·h; in series [13], 41 µM·h; in series [17], 22 µM·h. For the same compound, in [7], the Papp A→B stood at 1.2 ×10⁻⁶ cm/s. Further, the values for the clearance in [8], in series [9] and in [10] were 3 mL/min/kg, 15 mL/min/kg and 11 mL/min/kg, respectively. Further, the results for the bioavailability in series [12], in [14] and in series [18] were 35%, 82% and 46%, respectively.

These data come from ChEMBL document CHEMBL4020802, “Fused bi-heteroaryl substituted hydantoin compounds as TACE inhibitors” (Bioorg Med Chem Lett, 2017).
